Each block holds one compound with its values, some of them ahead of it.
Key:
[1] = target: T1, TRPM3α1 (Mus musculus, UniProt J9SQF3); experiment: Calcium microfluorimetry, HEK293T cells transiently transfected with TRPM3α1; assay type: cell-based; details: for intracellular calcium response: PS 40 μM, Nif 50 μM, Clt 10 μM, CIM0216 1 μM, Fura-2; for calcium signal at high agonist concentrations: PS 50, 100 and 200 μM, Nif 100 and 200 μM
[2] = target: T1, TRPM3α1; experiment: Whole-cell patch clamp, HEK293T cells expressing TRPM3α1; assay type: cell-based; details: for block of CIM0216-induced currents: CIM0216 1 μM, isosakuranetin 5 μM; for block of CIM0216-induced currents / block of clotrimazole-induced currents: diclofenac 100 μM, primidone 25 μM; for block of CIM0216-induced currents / block of clotrimazole-induced currents / whole-cell current increase: ±80 mV; for block of clotrimazole-induced currents: Clt 10 μM; for whole-cell current increase: Nif 50 μM
[3] = target: TRPM3α2 (Mus musculus, UniProt J9SQF3); experiment: Whole-cell patch clamp, HEK293T cells expressing TRPM3α2; assay type: cell-based, murine; details: for block of CIM0216-induced currents: isosakuranetin 5 μM, diclofenac 100 μM, primidone 25 μM
[4] = tested on: TRPM3α1 Δ3a; experiment: Whole-cell patch clamp, deletion mutant TRPM3α1 Δ3a; assay type: cell-based, mouse; details: n=5
[5] = tested on: TRPM3α1 Δ3b; experiment: Whole-cell patch clamp, deletion mutant TRPM3α1 Δ3b; assay type: cell-based, mouse; details: n=5
[6] = tested on: TRPM3α1 Δ3c; experiment: Whole-cell patch clamp, deletion mutant TRPM3α1 Δ3c; assay type: cell-based, mouse; details: n=5
[7] = tested on: TRPM3α1 Δ3d; experiment: Whole-cell patch clamp, deletion mutant TRPM3α1 Δ3d; assay type: cell-based, mouse; details: for block of clotrimazole-activated currents: isosakuranetin 5 μM, diclofenac 100 μM, primidone 25 μM
[8] = target: TRPM3α1 Δ6b (Mus musculus, UniProt J9SQF3, DEL1071-1076); experiment: Whole-cell patch clamp, deletion mutant TRPM3α1 Δ6b; assay type: cell-based; details: for block of clotrimazole-activated currents: Clt 10 μM, isosakuranetin 5 μM, diclofenac 100 μM, primidone 25 μM
[9] = target: TRPM3α2_D1064_A_P1065 (TRPM3α2 +1) (Mus musculus, UniProt J9SQF3, INS1087A); experiment: Whole-cell patch clamp, insertion mutant TRPM3α2 +1; assay type: cell-based; details: for block of clotrimazole-evoked currents / block of pregnenolone sulphate-induced currents: isosakuranetin 5 μM, diclofenac 100 μM, primidone 25 μM
[10] = tested on: short pore loop TRPM3α variants (α2–α6); assay type: cell-based, mouse; details: PS 40 μM, Nif 50 μM; all isoforms α2–α6
In short: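 HEK293T cells transiently transfected 48 h before imaging were loaded with Fura-2 AM for 20 min at 37°C. Ratios at 340/380 nm excitation were converted to absolute calcium by Grynkiewicz calibration. Response was taken as maximum minus basal during the stimulus. Only cells responding to a final ionomycin challenge were counted. At least three independent coverslips were used.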

[11] = target: TRPM3α1 and TRPM3α2 co-expressed (Mus musculus, UniProt J9SQF3); experiment: Calcium microfluorimetry, HEK293 cells co-transfected with TRPM3α1 and TRPM3α2; assay type: cell-based; details: PS 40 μM, Clt 10 μM; TRPM3α2 cDNA 0.5 μg with TRPM3α1 cDNA 0, 1.5 and 3 μg
[12] = target: T2, short pore loop TRPM3α isoforms (α2–α6) (Mus musculus, UniProt J9SQF3); experiment: Whole-cell patch clamp, HEK293T cells expressing short pore loop TRPM3α isoforms; assay type: cell-based; details: PS 40 μM, Clt 10 μM; ±80 mV
T2 sequence (J9SQF3 852-1200 limits assumed): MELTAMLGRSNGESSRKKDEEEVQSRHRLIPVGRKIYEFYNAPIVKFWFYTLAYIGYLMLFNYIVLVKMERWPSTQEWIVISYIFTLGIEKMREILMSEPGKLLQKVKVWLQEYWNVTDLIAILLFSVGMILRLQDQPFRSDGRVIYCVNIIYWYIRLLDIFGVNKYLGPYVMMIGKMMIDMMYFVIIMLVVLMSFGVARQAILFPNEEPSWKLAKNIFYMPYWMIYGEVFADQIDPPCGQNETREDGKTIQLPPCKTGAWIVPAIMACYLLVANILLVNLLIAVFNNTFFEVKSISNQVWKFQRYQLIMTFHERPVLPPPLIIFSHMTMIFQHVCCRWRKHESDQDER

[13] = target: TRPM3α1 A1077P (α1 A‐P) (Mus musculus, UniProt J9SQF3, A1077P); experiment: Whole-cell patch clamp, mutant TRPM3α1 A1077P; assay type: cell-based; details: PS 40 μM, n=6
[14] = target: TRPM3α1 Δ6a (Mus musculus, UniProt J9SQF3, DEL1065-1070); experiment: Whole-cell patch clamp, deletion mutant TRPM3α1 Δ6a; assay type: cell-based; details: PS 40 μM, n=4
[15] = target: TRPM3α1 Δ12 (Mus musculus, UniProt J9SQF3, DEL1065-1076); experiment: Whole-cell patch clamp, deletion mutant TRPM3α1 Δ12; assay type: cell-based; details: PS 40 μM, n=6
[16] = target: TRPM3α2 +5 (Mus musculus, UniProt J9SQF3, INS1087AAAAA); experiment: Whole-cell patch clamp, insertion mutant TRPM3α2 +5; assay type: cell-based; details: PS 40 μM, n=4
[17] = target: TRPM3α2 +4 (Mus musculus, UniProt J9SQF3, INS1087AAAA); experiment: Whole-cell patch clamp, insertion mutant TRPM3α2 +4; assay type: cell-based; details: PS 40 μM, n=6
[18] = target: TRPM3α2 +3 (Mus musculus, UniProt J9SQF3, INS1087AAA); experiment: Whole-cell patch clamp, insertion mutant TRPM3α2 +3; assay type: cell-based; details: PS 40 μM, n=5
[19] = target: TRPM3α2 D1064_AA_P1065 (TRPM3α2 +2) (Mus musculus, UniProt J9SQF3, INS1087AA); experiment: Whole-cell patch clamp, insertion mutant TRPM3α2 +2; assay type: cell-based; details: PS 40 μM, n=4

- EC50 ([2]; read-out: EC50 of current activation, CIM0216, outwardly rectifying currents): 570 ± 50 nM
SMILES: Cc1cc(NC(=O)C(c2ccccc2)N2CCCc3ccccc32)no1 (stereo not drawn) [CIM0216]
- intracellular calcium response [1]: sizable increases in intracellular calcium
- whole-cell current increase ([3]; CIM0216 1 μM, ±80 mV): robust increase in both inward and outward currents

SMILES: Clc1ccccc1C(c1ccccc1)(c1ccccc1)n1ccnc1 [clotrimazole, Clotrimazole]
- Clt +80 mV ΔI density ([4]; Clt 10 μM, +80 mV): 430.6 ± 74.8 pA/pF
- Clt −80 mV ΔI density ([4]; Clt 10 μM, −80 mV): −355.3 ± 55.5 pA/pF
- Clt +80 mV ΔI density ([5]; Clt 10 μM, +80 mV): 149.2 ± 21.2 pA/pF
- Clt −80 mV ΔI density ([5]; Clt 10 μM, −80 mV): −122.8 ± 13.9 pA/pF
- Clt +80 mV ΔI density ([6]; Clt 10 μM, +80 mV): 242.5 ± 17.2 pA/pF
- Clt −80 mV ΔI density ([6]; Clt 10 μM, −80 mV): −225.3 ± 13.8 pA/pF
- Clt +80 mV ΔI density ([7]; Clt 10 μM, +80 mV, n=5): 269.2 ± 55.2 pA/pF
- Clt −80 mV ΔI density ([7]; Clt 10 μM, −80 mV, n=5): −259.7 ± 53.1 pA/pF

- block of CIM0216-induced currents [2]: full block
- block of clotrimazole-induced currents [2]: only partially blocked
- block of CIM0216-induced currents ([3]; CIM0216 1 μM, ±80 mV): full block
- block of clotrimazole-activated currents [8]: only a partial block
- block of clotrimazole-evoked currents [9]: ineffective
- block of pregnenolone sulphate-induced currents [9]: fully block
SMILES: O=C(O)Cc1ccccc1Nc1c(Cl)cccc1Cl [diclofenac, Diclofenac]
- block of clotrimazole-activated currents ([7]; Clt 10 μM): only a partial block

- whole-cell current increase ([2]; PS 40 μM): without effect
SMILES: COC(=O)C1=C(C)NC(C)=C(C(=O)OC)C1c1ccccc1[N+](=O)[O-] [nifedipine, Nifedipine]
- intracellular calcium response [1]: did not induce any detectable calcium rise
- calcium signal at high agonist concentrations [1]: did not induce any detectable calcium signal
- intracellular calcium response [10]: robust calcium responses

- calcium increase in co-expressing cells versus TRPM3α2 alone [11]: significantly reduced
- inhibition of clotrimazole-activated currents by co-application ([2]; PS 40 μM on Clt 10 μM currents, at +80 mV): 10.5 ± 5.1%
- PS +80 mV ΔI density ([2]; PS 40 μM, +80 mV, n=5): −1.0 ± 0.85 pA/pF
- PS −80 mV ΔI density ([2]; PS 40 μM, −80 mV, n=5): 0.2 ± 0.1 pA/pF
- PS +80 mV ΔI density ([3]; PS 40 μM, +80 mV, n=11): 38.1 ± 12.9 pA/pF
- PS −80 mV ΔI density ([3]; PS 40 μM, −80 mV, n=11): −1.9 ± 0.5 pA/pF
- whole-cell current increase [12]: robust current increases
- PS +80 mV ΔI density ([13]; +80 mV): −0.4 ± 0.6 pA/pF
- PS −80 mV ΔI density ([13]; −80 mV): −0.1 ± 0.3 pA/pF
- PS +80 mV ΔI density ([14]; +80 mV): 0.25 ± 0.2 pA/pF
- PS −80 mV ΔI density ([14]; −80 mV): −0.05 ± 0.3 pA/pF
- PS +80 mV ΔI density ([8]; PS 40 μM, +80 mV, n=5): 0.3 ± 0.1 pA/pF
- PS −80 mV ΔI density ([8]; PS 40 μM, −80 mV, n=5): −0.2 ± 0.02 pA/pF
- PS +80 mV ΔI density ([15]; +80 mV): 35.6 ± 13.9 pA/pF
- PS −80 mV ΔI density ([15]; −80 mV): −3.8 ± 1.7 pA/pF
- PS +80 mV ΔI density ([16]; +80 mV): 1.2 ± 0.6 pA/pF
- PS −80 mV ΔI density ([16]; −80 mV): −0.1 ± 0.1 pA/pF
- PS +80 mV ΔI density ([17]; +80 mV): 1.1 ± 0.4 pA/pF
- PS −80 mV ΔI density ([17]; −80 mV): −0.3 ± 0.2 pA/pF
- PS +80 mV ΔI density ([18]; +80 mV): 7.8 ± 2.0 pA/pF
- PS −80 mV ΔI density ([18]; −80 mV): −1.3 ± 0.4 pA/pF
- PS +80 mV ΔI density ([19]; +80 mV): 1.2 ± 0.6 pA/pF
- PS −80 mV ΔI density ([19]; −80 mV): −0.1 ± 0.2 pA/pF
- PS +80 mV ΔI density ([9]; PS 40 μM, +80 mV, n=4): 45.2 ± 18.6 pA/pF
- PS −80 mV ΔI density ([9]; PS 40 μM, −80 mV, n=4): −2.2 ± 0.6 pA/pF
SMILES: CC(=O)[C@H]1CC[C@H]2[C@@H]3CC=C4C[C@@H](OS(=O)(=O)[O-])CC[C@]4(C)[C@H]3CC[C@]12C.[Na+] [pregnenolone sulphate, Pregnenolone sulphate sodium salt]
- intracellular calcium response [1]: did not induce any detectable calcium rise
- calcium signal at high agonist concentrations [1]: did not induce any detectable calcium signal
- intracellular calcium response [10]: robust calcium responses
- whole-cell current increase ([2]; PS 40 μM): did not evoke any increase in current amplitude
- PS +80 mV ΔI density ([4]; PS 40 μM, +80 mV): 0.01 ± 0.2 pA/pF
- PS −80 mV ΔI density ([4]; PS 40 μM, −80 mV): 0.3 ± 0.3 pA/pF
- PS +80 mV ΔI density ([5]; PS 40 μM, +80 mV): −0.5 ± 0.4 pA/pF
- PS −80 mV ΔI density ([5]; PS 40 μM, −80 mV): 0.1 ± 0.04 pA/pF
- PS +80 mV ΔI density ([6]; PS 40 μM, +80 mV): −0.1 ± 0.1 pA/pF
- PS −80 mV ΔI density ([6]; PS 40 μM, −80 mV): 0.2 ± 0.1 pA/pF
- PS +80 mV ΔI density ([7]; PS 40 μM, +80 mV, n=5): 0.04 ± 0.3 pA/pF
- PS −80 mV ΔI density ([7]; PS 40 μM, −80 mV, n=5): 0.01 ± 0.04 pA/pF

- block of CIM0216-induced currents [2]: full block
- block of clotrimazole-induced currents [2]: only partially blocked
- block of CIM0216-induced currents ([3]; CIM0216 1 μM, ±80 mV): full block
- block of clotrimazole-activated currents [8]: only a partial block
- block of clotrimazole-evoked currents [9]: ineffective
- block of pregnenolone sulphate-induced currents [9]: fully block
SMILES: CCC1(c2ccccc2)C(=O)NCNC1=O [primidone, Primidone]
- block of clotrimazole-activated currents ([7]; Clt 10 μM): only a partial block

From publication PMC9290681 (British Journal of Pharmacology, 2020)
